A short description of assay [1]: Cytotoxicity against human PC3M cells at 100 ug/ml after 72 hrs by MTT assay. The assay is classed as functional. The conditions noted are these: PC-3M, read-out: GI. In short, it runs like this: (§1)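 Test samples (>95% pure) were dissolved in DMSO and diluted with PBS to a 1000 µg mL-1 solution. This was serially diluted in PBS to 100–3.125 µg mL-1 solutions. Human cells were seeded at (4-6) × 10^4 cells/mL, and 10 µL/well of sample was added 24 h after seeding. Plates were incubated 72 h at 37 °C in humidified 5% CO2. Viability was read by MTT at 570 nm. Doxorubicin served as positive control.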
On the technique in general: Tetrazolium dyes change colour on reduction, which living cells bring about.

Assay [2] concerns HCT-116. The experiment in a line: Cytotoxicity against human HCT116 cells after 72 hrs by MTT assay. Format: functional, cell-based. The conditions noted are these: HCT-116, 72 h. The essentials:
as §1

The test system of assay [3] is HCT-116. The experiment in a line: Cytotoxicity against human HCT116 cells at 100 ug/ml after 72 hrs by MTT assay. The assay is classed as functional. The note with it: HCT-116, 72 h, read-out: GI. In short, it runs like this:
as §1

In assay [4] the test system is NCI-H446. Nature of the assay: Cytotoxicity against human NCI-H446 cells at 100 ug/ml after 72 hrs by MTT assay. The note with it: NCI-H446, 72 h, read-out: GI. Format: functional. In short, it runs like this: as §1
Assay [5] deals with HL-60. Nature of the assay: Cytotoxicity against human HL60 cells at 100 ug/ml after 72 hrs by MTT assay. Format: functional. The note with it: HL-60, 72 h, read-out: GI. The essentials:
as §1

In assay [6] the test system is NCI-H446. The experiment in a line: Cytotoxicity against human NCI-H446 cells after 72 hrs by MTT assay. The note with it: NCI-H446, 72 h. Format: functional, cell-based. In short, it runs like this: as §1
Assay [7] in a line: Cytotoxicity against human PC3M cells after 72 hrs by MTT assay. The assay is classed as functional, cell-based. The note with it: PC-3M. The essentials:
as §1

Assay [8] deals with HL-60. The experiment in a line: Cytotoxicity against human HL60 cells after 72 hrs by MTT assay. The assay is classed as functional, cell-based. The note with it: HL-60, 72 h. The essentials: as §1

6 compounds from ChEMBL document CHEMBL1221381, “Heterocyclic compounds and aromatic diglycosides from Bretschneidera sinensis” (J Nat Prod, 2010) can be followed below.

≈ marks a conversion by molar mass, not a printed value.

What is called IC50 is the concentration at which inhibition is half-maximal. For `COc1cc(CO[C@@H]2O[C@H](CO[C@@H]3OC[C@](O)(CO)[C@H]3O)[C@@H](O)[C@H](O)[C@H]2O)ccc1O` [BRETSCHNEIDEROSIDE C], the inhibition of growth at 100 µg/mL was determined as 6.35% in assay [1], 9.3% in the assay on HCT-116 [3], 40.7% with NCI-H446 [4] and 5.68% in the assay with HL-60 [5]. For the same compound, the concentration for half-maximal inhibition (IC50) (in the assay on HCT-116 [2]; in the assay with NCI-H446 [6]; in assay [7]; in the assay with HL-60 [8]) was above 100 µg/mL in each case.
In the case of `COc1ccc2c(=O)n(C)c(=S)sc2c1OC` [BRETSCHNEIDERAZINE B], the inhibition of growth at 100 µg/mL came to 0% in assay [1], 0% in the assay on HCT-116 [3], 41.3% in the assay on NCI-H446 [4] and 8.04% in the assay with HL-60 [5]. Besides, the IC50 in the assay on HCT-116 [2] was above 100 µg/mL; in the assay with NCI-H446 [6], 60.2 µg/mL (≈ 224 µM); in assay [7] it was above 100 µg/mL; with HL-60 [8] it was above 100 µg/mL.
On to `COc1cc2sc(=S)n(C)c(=O)c2cc1O` [BRETSCHNEIDERAZINE A], for which the inhibition of growth at 100 µg/mL in assay [1] is 29.4%; in the assay on HCT-116 [3] it was 0%; in the assay on NCI-H446 [4], 53.9%; with HL-60 [5], 9.91%. Moreover, the IC50 with HCT-116 [2] is above 100 µg/mL; in the assay on NCI-H446 [6], 79.2 µg/mL (≈ 310 µM); in assay [7], above 100 µg/mL; in the assay on HL-60 [8], above 100 µg/mL.
For `COc1cc(C=O)ccc1O[C@@H]1O[C@H](CO[C@@H]2OC[C@](O)(CO)[C@H]2O)[C@@H](O)[C@H](O)[C@H]1O` [BRETSCHNEIDEROSIDE A], the inhibition of growth at 100 µg/mL was 0% in assay [1], 0% in the assay on HCT-116 [3], 29.7% in the assay with NCI-H446 [4] and 0.14% with HL-60 [5]. Also, the half-inhibitory concentration (IC50) (with HCT-116 [2]; in the assay on NCI-H446 [6]; in assay [7]; with HL-60 [8]) was above 100 µg/mL throughout.
Regarding `COc1cccc2c1C(=O)c1c(O)c3c(c(O)c1C2=O)C[C@@](O)(C(=O)CO)C[C@@H]3O[C@H]1C[C@H](N)[C@H](O)[C@H](C)O1` [DOXORUBICIN], the inhibition of growth at 100 µg/mL in assay [1] was determined as 96.4%; in the assay on HCT-116 [3], 93.1%; with NCI-H446 [4], 91.2%; with HL-60 [5], 94.7%. In addition, the half-maximal inhibitory concentration (IC50) is 0.286 µg/mL (≈ 0.526 µM) with HCT-116 [2], 0.0248 µg/mL (≈ 0.0456 µM) in the assay with NCI-H446 [6], below 0.001 µg/mL in assay [7] and 0.457 µg/mL (≈ 0.841 µM) in the assay on HL-60 [8].
As to `O=Cc1ccc(O[C@@H]2O[C@H](CO[C@@H]3OC[C@](O)(CO)[C@H]3O)[C@@H](O)[C@H](O)[C@H]2O)c(O)c1` [BRETSCHNEIDEROSIDE B], the inhibition of growth at 100 µg/mL in assay [1] was found to be 0%; with HCT-116 [3], 0%; in the assay with NCI-H446 [4] it was 38.4%; with HL-60 [5] it was 7.25%. Besides, the IC50 (with HCT-116 [2]; in the assay with NCI-H446 [6]; in assay [7]; in the assay with HL-60 [8]) was above 100 µg/mL throughout.
